# Source: ChEMBL document CHEMBL3098047, “Design, synthesis and structure-activity relationships of substituted oxazole-benzamide antibacterial inhibitors of FtsZ” (Bioorg Med Chem Lett, 2014)
# Key:
# Staphylococcus aureus [1] = assay: Antibacterial activity against Staphylococcus aureus harboring FtsZ G196A mutant by broth microdilution method; assay type: functional
# Summary of the method: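 S. aureus ATCC 29213 derivative with G196A substitution in FtsZ; MIC by broth microdilution following CLSI guidelines; reported in µg/mL.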
# [2] = target: T1, Cell division protein FtsZ (Staphylococcus aureus) (UniProt P0A031); assay: Inhibition of Staphylococcus aureus ATCC 29213 FtsZ-mediated cell division phenotype
# T1 sequence (whole entry): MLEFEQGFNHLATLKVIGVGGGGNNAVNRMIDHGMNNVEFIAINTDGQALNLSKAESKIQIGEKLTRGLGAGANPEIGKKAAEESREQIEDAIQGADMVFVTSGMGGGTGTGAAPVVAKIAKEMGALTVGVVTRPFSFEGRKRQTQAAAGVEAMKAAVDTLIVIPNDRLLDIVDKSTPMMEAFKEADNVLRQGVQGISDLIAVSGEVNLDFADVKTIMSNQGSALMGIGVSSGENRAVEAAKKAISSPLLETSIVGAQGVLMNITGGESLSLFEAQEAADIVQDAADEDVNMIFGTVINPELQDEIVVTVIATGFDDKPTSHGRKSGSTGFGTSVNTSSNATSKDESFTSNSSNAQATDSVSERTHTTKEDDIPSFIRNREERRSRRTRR
# Summary of the method: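 S. aureus ATCC 29213 cell division inhibition assay run alongside MIC testing; value is the lowest concentration at which an inhibition of cell division phenotype was seen (µg/mL).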
# Staphylococcus aureus [3] = assay: Antibacterial activity against Staphylococcus aureus ATCC 29213 by broth microdilution method; assay type: functional
# Summary of the method: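 Broth microdilution MIC per CLSI guidelines against S. aureus ATCC 29213; MIC in µg/mL.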
# [4] = Kinetic solubility of the compound in PBS buffer at pH 7.4 after 24 hrs by turbidimetric method; assay type: physicochemical; conditions: read-out: Kinetic_solubility
# Summary of the method: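 Turbidimetric: doubling dilutions in DMSO diluted twenty-fold into PBS pH 7.4, equilibrated 24 h at room temperature, absorbance read at 620 nm. Value is highest concentration with no measurable precipitate.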
SMILES,MIC (Staphylococcus aureus [1]) [µg/mL],MIC [2] [µg/mL],MIC (Staphylococcus aureus [3]) [µg/mL],solubility kinetic at 24 h [4] [µg/mL]
NC(=O)c1c(F)ccc(OCc2nc(-c3ccc(Cl)cc3)c(Br)o2)c1F,2,0.03,0.06,–
NC(=O)c1c(F)ccc(OCc2nc(-c3ccccc3)co2)c1F,> 64,16,16,–
NC(=O)c1c(F)ccc(OCc2nc3cc(Cl)cnc3s2)c1F,> 64,0.5,1,–
COc1ccc(-c2nc(COc3ccc(F)c(C(N)=O)c3F)oc2C2CC2)cc1,> 64,0.12,0.12,–
NC(=O)c1c(F)ccc(OC(COP(=O)(O)O)c2nc(-c3ccc(C(F)(F)F)cc3)c(Br)o2)c1F (racemic),–,–,–,> 800
CCOc1oc(COc2ccc(F)c(C(N)=O)c2F)nc1-c1ccc(Cl)cc1,> 64,0.03,0.06,–
NC(=O)c1c(F)ccc(OCc2nc(-c3ccc(Cl)cc3)c(CCCO)o2)c1F,> 64,2,2,–
NC(=O)c1c(F)ccc(OC(COC(=O)NCCN2CCCC2)c2nc(-c3ccc(C(F)(F)F)cc3)c(Br)o2)c1F (racemic),–,–,–,400
NC(=O)c1c(F)ccc(OC(COC(=O)NCCc2c[nH]cn2)c2nc(-c3ccc(C(F)(F)F)cc3)c(Br)o2)c1F (racemic),–,–,–,100
NC(=O)c1c(F)ccc(O[C@H](CO)c2nc(-c3ccc(C(F)(F)F)cc3)c(Br)o2)c1F,4,0.25,0.12,–
NC(=O)c1c(F)ccc(OCc2nc(-c3ccc(OC(F)(F)F)cc3)c(C(F)(F)F)o2)c1F,> 64,0.5,0.5,–
CCC(Oc1ccc(F)c(C(N)=O)c1F)c1nc(-c2ccc(Cl)cc2)c(Br)o1 (racemic),–,1,2,–
NC(=O)c1c(F)ccc(OCc2nc(-c3ccc(Cl)cc3)c([N+](=O)[O-])o2)c1F,> 64,> 64,> 64,–
NC(=O)c1c(F)ccc(OC(COC(=O)N2CCNCC2)c2nc(-c3ccc(C(F)(F)F)cc3)c(Br)o2)c1F (racemic),–,–,–,200
NC(=O)c1c(F)ccc(OC(c2cccnc2)c2nc(-c3ccc(Cl)cc3)c(Br)o2)c1F (racemic),–,4,4,–
N#Cc1oc(COc2ccc(F)c(C(N)=O)c2F)nc1-c1ccc(C(F)(F)F)cc1,> 64,4,2,–
NC(=O)c1c(F)ccc(OCc2nc(-c3ccc(OC(F)(F)F)cc3)c(I)o2)c1F,> 64,0.06,0.06,–
NC(=O)c1c(F)ccc(OCc2nc(-c3ccc(OC(F)(F)F)cc3)c(Br)o2)c1F,2,0.03,0.06,–
CC(=O)OCC(Oc1ccc(F)c(C(N)=O)c1F)c1nc(-c2ccc(C(F)(F)F)cc2)c(Br)o1 (racemic),–,0.5,0.5,25
NC(=O)c1c(F)ccc(OC(COC(=O)Nc2nnn[nH]2)c2nc(-c3ccc(C(F)(F)F)cc3)c(Br)o2)c1F (racemic),–,–,–,800
NC(=O)c1c(F)ccc(OCc2nc(-c3ccc(Cl)cc3)co2)c1F,> 64,4,4,–
Cc1oc(COc2ccc(F)c(C(N)=O)c2F)nc1-c1ccc(Cl)cc1,> 64,0.5,0.5,–
COc1ccc(-c2nc(COc3ccc(F)c(C(N)=O)c3F)oc2-c2ccccc2)cc1,> 64,0.12,0.12,–
CC(C)(Oc1ccc(F)c(C(N)=O)c1F)c1nc(-c2ccc(Cl)cc2)c(Br)o1,–,–,> 64,–
